From ChEMBL document CHEMBL2396604, “Synthesis and structure activity relationship of tetrahydroisoquinoline-based potentiators of GluN2C and GluN2D containing N-methyl-D-aspartate receptors” (J Med Chem, 2013)
Activity calls are given as the source filed them. The rule behind the calls is not given here.

Tests used:
Assay type in all cases: cell-based
[1] = biological target: Ionotropic glutamate receptor NMDA 1/2D (Rattus norvegicus) (UniProt P35439+Q62645); assay: Activity at rat recombinant GluN1/GluN2D receptor expressed in Xenopus oocytes assessed as potentiation of 0.3 uM glycine/0.1 uM glutamate-induced activation at 10 uM by two-electrode voltage clamp technique relative to control; details: Oocyte
[2] = biological target: Glutamate receptor ionotropic, kainate 2 (Rattus norvegicus) (UniProt P42260); assay: Activity at rat recombinant GluK2 receptor expressed in Xenopus oocytes assessed as effect on glutamate-induced response by two-electrode voltage clamp technique; details: Oocyte
Procedure, shortened: (§1)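 Oocytes injected with 1–5 ng cRNA, kept in Barth's solution at 15°C for 2–5 days. Clamped at -40 mV in 90 NaCl, 1.0 KCl, 0.5 BaCl₂, 0.005 EDTA, 10 HEPES (mM), pH 7.4, 23°C. Receptors activated by 100 µM glutamate with compound co-applied. GluK2 oocytes pretreated with 10 µM concanavalin A for 10 min. DMSO 0.05–0.5% final.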

[3] = biological target: Glutamate receptor 1 (Rattus norvegicus) (UniProt P19490); assay: Activity at rat recombinant GluA1 receptor expressed in Xenopus oocytes assessed as effect on glutamate-induced response by two-electrode voltage clamp technique; details: Oocyte; procedure, shortened: as §1
BHK [4] = assay: Activity at GluN1/GluN2C receptor in hamster BHK cells assessed as effect on NMDA-induced response after 24 hrs by Fluo-4 dye-based fluorescence assay; details: Mesocricetus auratus
BHK [5] = assay: Activity at GluN1/GluN2C receptor in hamster BHK cells assessed as effect on NMDA-induced response up to 6 hrs by Fluo-4 dye-based fluorescence assay; details: Mesocricetus auratus

Chain of Glutamate receptor 1 (Rattus norvegicus) (P19490 whole entry): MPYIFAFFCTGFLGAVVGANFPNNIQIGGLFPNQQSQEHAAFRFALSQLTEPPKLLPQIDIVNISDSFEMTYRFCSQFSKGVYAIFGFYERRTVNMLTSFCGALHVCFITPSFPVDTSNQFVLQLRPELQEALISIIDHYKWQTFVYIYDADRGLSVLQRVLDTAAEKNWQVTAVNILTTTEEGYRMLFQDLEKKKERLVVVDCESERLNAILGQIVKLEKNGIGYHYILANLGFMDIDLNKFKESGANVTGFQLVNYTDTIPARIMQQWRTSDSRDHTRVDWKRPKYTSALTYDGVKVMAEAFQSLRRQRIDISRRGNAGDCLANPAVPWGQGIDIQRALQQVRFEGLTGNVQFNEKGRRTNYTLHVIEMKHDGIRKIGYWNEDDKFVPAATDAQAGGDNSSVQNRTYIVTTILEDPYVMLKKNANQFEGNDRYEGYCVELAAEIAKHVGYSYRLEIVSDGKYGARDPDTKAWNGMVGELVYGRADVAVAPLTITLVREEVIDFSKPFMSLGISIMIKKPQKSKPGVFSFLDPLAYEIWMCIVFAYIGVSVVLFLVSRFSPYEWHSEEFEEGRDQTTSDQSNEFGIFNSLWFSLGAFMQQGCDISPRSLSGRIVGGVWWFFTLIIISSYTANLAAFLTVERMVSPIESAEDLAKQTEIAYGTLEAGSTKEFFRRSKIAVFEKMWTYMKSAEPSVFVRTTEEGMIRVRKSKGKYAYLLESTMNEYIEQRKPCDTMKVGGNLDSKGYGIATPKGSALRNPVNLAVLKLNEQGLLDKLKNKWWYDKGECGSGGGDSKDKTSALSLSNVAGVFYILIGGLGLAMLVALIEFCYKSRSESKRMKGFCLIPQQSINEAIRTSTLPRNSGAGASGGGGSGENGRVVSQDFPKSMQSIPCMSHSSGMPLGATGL
Chain of Glutamate receptor ionotropic, kainate 2 (Rattus norvegicus) (P42260 whole entry): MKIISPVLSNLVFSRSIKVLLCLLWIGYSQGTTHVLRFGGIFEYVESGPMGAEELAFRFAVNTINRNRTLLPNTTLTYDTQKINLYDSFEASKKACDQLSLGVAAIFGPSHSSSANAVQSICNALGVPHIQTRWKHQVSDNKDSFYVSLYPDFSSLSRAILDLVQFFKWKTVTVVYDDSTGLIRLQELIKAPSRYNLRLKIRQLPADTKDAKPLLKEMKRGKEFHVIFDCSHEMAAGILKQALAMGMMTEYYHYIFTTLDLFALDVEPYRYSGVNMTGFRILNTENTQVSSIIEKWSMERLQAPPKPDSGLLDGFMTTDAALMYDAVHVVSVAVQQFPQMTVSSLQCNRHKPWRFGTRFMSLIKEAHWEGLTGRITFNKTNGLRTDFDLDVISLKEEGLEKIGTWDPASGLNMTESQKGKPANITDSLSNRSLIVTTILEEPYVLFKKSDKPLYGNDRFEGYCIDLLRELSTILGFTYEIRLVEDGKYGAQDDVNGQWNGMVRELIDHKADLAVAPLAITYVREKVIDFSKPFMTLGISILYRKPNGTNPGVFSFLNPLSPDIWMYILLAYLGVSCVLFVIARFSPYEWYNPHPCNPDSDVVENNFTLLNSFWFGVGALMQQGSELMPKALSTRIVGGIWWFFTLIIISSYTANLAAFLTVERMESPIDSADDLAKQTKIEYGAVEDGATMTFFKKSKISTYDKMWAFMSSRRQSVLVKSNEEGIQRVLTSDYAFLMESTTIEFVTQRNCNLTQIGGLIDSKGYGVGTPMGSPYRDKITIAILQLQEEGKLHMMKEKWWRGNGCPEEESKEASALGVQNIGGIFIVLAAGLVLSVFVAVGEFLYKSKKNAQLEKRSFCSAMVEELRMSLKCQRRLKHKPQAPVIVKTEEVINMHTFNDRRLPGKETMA

COc1ccc(OCC2c3cc(OC)c(OC)cc3CCN2C(=O)c2cccc(Cl)c2)cc1 (racemic)
Activity [1]: 353%
Activity [2]: inactive
Activity [3]: inactive
Activity (BHK [4]): inactive
Activity (BHK [5]): Active
